Screening results as filed in PubChem.
ABCB6 inh 2: human ABCB6 transporter inhibition. K562-ABCB6 porphyrin accumulation, flow cytometry, 1 h; stronger effect = lower value. actives 0.19% (n = 360,000). Q9NP58. fluorescence ratio to DMSO, % at 10 µM. AID 602162;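 active = fluorescence ratio to DMSO below 75%, the collection mean minus 3 SD; inconclusive = too few cells collected in the well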;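 note: signal is porphyrin accumulated inside mitochondria; 100% equals median channel fluorescence of DMSO control wells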
Myeloid diff 2: promotes myeloid progenitor differentiation. ER-HoxA9 myeloid progenitors, lysozyme-GFP differentiation, flow cytometry. calls only at 10 µM. actives 1% (n = 360,000). AID 624256;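 active = normalized GFP-positive differentiation at or above the plate's own cutoff, the solvent-only control mean plus 3 SD; inconclusive = no clear call, values can overlap the other calls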;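 note: cells exposed to compound for four days before flow analysis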
CendR NRP1 mod: alters CendR peptide binding to human NRP-1. O14786. FAM-RPARPAR peptide binding to NRP-1, fluorescence polarization. inhibition, % at 25 µM. actives 0.85% (n = 360,000). AID 602438;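 active = inhibition or corrected inhibition above about 18%, plus a signal ratio from 0.5 to 1.5, limit read from the data, passing the limit was not always enough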
Granule exo inh: lytic granule exocytosis inhibition; inhibition, % at 10 µM; AID 651702; TALL-104 LAMP-1 surface exposure, flow cytometry; cells stimulated with thapsigargin and PMA; actives 0.66% (n = 360,000);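 active = inhibition above about 55%, limit read from the data; inconclusive = no clear call, values can overlap the other calls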
ATG4B inh: blocks human ATG4B protease cleavage of LC3 substrate; inhibition, % at 8.33 µM; Q9Y4P1; ATG4B cleavage of LC3-PLA2, NBD-HPC fluorescence, 1 h; actives 0.51% (n = 340,000); in the data active = inhibition above about 40%
Target sequence (Q9Y4P1 whole entry, looked up): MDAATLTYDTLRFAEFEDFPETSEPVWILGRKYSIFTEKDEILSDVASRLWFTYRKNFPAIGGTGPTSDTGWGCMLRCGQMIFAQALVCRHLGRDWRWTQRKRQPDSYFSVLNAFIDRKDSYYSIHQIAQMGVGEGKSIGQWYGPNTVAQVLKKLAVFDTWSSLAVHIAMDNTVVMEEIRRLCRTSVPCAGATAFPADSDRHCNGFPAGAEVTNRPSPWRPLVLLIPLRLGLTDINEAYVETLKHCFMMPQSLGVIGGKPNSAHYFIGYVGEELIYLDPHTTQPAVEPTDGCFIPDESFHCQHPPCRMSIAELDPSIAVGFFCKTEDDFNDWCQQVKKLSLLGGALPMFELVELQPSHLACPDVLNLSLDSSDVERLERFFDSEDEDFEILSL
Arrestin-AP2 inh: blocks beta-arrestin peptide binding to AP2 adaptin; FITC-arrestin peptide / GST-AP2 beads, flow cytometry; AP2 beta2 appendage carries R879A mutation; inhibition, % at 10 µM; actives 0.31% (n = 340,000); AID 504490;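 active = inhibition above a set limit, near 3 SD of compounds lacking own fluorescence, cut at about 54% in these data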;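 note: plate controls were DMSO wells for no effect and 5 µM unlabelled arrestin peptide for full effect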
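System: GST-AP2 R879A glutathione beads. Medium: PBS with 0.05% Tween 20 and 0.1% BSA. Also added: FITC-arrestin peptide, 50 nM. Incubation: 12 min plus 1 h, RT. Measured by: high-throughput flow cytometry of beads, ex 488, em 535 nm. Evaluation: percent drop in bead-associated FITC signal.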
ATG4B conf: confirmation of human ATG4B inhibitors | AID 504757 | shares compounds with ATG4B inh | ATG4B protease fluorescent substrate cleavage assay | inhibition, % at 8.33 µM | actives 92% (n = 320); in the data active = inhibition above about 39%
PLA2 counter: inhibits human PLA2, flagging false ATG4B inhibitors; shares compounds with ATG4B inh; purified PLA2, NBD-C6-HPC fluorescence, 45 min; inhibition, % at 8.33 µM; actives 66% (n = 1,600); AID 588402; in the data active = inhibition above about 50%
Target sequence (P04054 whole entry, looked up): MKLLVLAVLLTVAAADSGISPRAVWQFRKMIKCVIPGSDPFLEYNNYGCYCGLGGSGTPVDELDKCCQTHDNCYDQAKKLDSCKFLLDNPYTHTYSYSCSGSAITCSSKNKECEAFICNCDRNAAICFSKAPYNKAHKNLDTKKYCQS
* hit, by the source's call; i = inactive; ? = inconclusive; . = not tested or not shown. Most compounds without a hit are left out; they make up all but 3.3% or so of the library.

SMILES | ABCB6 inh 2 | Myeloid diff 2 | CendR NRP1 mod | Granule exo inh | ATG4B inh | Arrestin-AP2 inh | PLA2 counter | others
O=C(c1cc(-c2ccccc2)on1)N1CCc2ccccc2C1 | 92.0 | i | -6.7 | -0.8 | 40.6* | 21.7 | 51.6*
C/C(O)=C/c1nc2ccccc2[nH]c1=O | 111.0 | i | -1.0 | -5.2 | 4.6 | 2.2 | .
CCN1C(=O)N(CC)C2C1N(CO)C(=O)N2CO (centres undefined) | 114.0 | i | 3.5 | -5.1 | -6.0 | 14.7 | .
OCC[C@@H]1C[C@@H](O)[C@H](O)[C@]2(OCCCc3ccccc32)O1 | 100.0 | i | 14.4 | -15.6 | -1.0 | 4.3 | .
CCCCCCCCCCCCCCCCCCNc1ccn(C2OC(COP(=O)(O)OCC3OC(n4cc(F)c(=O)[nH]c4=O)CC3O)C(O)C2O)c(=O)n1 (centres undefined) | 150.0 | ? | -88.7 | 6.4 | 42.2* | -10.3 | 40.9 | ATG4B conf=52.1*
COc1ccc(C2=CC3=C(Br)C(=O)C(C)(OC(=O)c4cccs4)C(=O)C3=CO2)cc1 (centres undefined) | 96.0 | i | -59.9 | -7.2 | 83.4* | 11.5 | 90.0*
CN1C(=O)C(c2nnc(Nc3cccc4ccccc34)s2)C2CC1(C)Oc1ccccc12 (centres undefined) | 100.0 | i | -0.4 | 1.5 | 88.8* | -1.7 | 91.1*
COc1ccccc1-c1noc(Cn2cc(S(=O)(=O)N3CCCC3)ccc2=O)n1 | 100.0 | i | 18.5* | -5.0 | -64.3 | -0.9 | .
O=C(NCc1cccc(C(F)(F)F)c1)c1csc([C@@H]2O[C@H](CO)[C@H](O)[C@H](O)[C@H]2O)n1 | 95.0 | i | -1.9 | -6.1 | . | . | .
O=C(CN(c1cccc([N+](=O)[O-])c1)S(=O)(=O)c1ccccc1)N1CCCCC1 | 95.0 | i | 5.7 | -5.6 | -1.3 | -6.0 | .
Cc1ccccc1-c1nnn(Cc2ccc(F)cc2Cl)n1 | 102.0 | i | 15.4 | -4.5 | 43.8* | -11.3 | 46.4
CCOC(=O)CSc1nc2ccccc2c(=O)n1C1CCCC1 | 97.0 | i | 8.9 | 0.6 | 43.6* | 1.4 | 64.8*
O=C(CN1C(=O)c2ccccc2S1(=O)=O)NCCSCc1ccccc1Cl | 102.0 | i | 9.1 | -7.5 | -2.6 | 33.2 | .
O=c1c2ccccc2sn1-c1ccc(F)cc1 | 94.0 | ? | 4.7 | 7.6 | 2.3 | 18.1 | .
Cc1c(Cl)cccc1NC(=S)NCc1ccccc1Cl | 99.0 | i | -9.5 | 1.7 | 78.7* | 38.4 | 83.4*
NC(c1csc(Nc2ncccn2)n1)c1ccccc1Cl (centres undefined) | 101.0 | i | 4.3 | ? | . | . | .
Cc1c(Cl)cccc1NC(=S)NCc1ccc(F)cc1 | 99.0 | i | 0.1 | -0.8 | 58.4* | 8.2 | 69.2*
CCN(CC(=O)N1CCc2ccccc2C1)S(=O)(=O)c1ccc2ccccc2c1 | 96.0 | i | 8.1 | 4.3 | 45.9* | 4.4 | 40.9 | ATG4B conf=66.0*
Cc1nn(C(=O)Cn2ccc([N+](=O)[O-])n2)c(C)c1Cl | 92.0 | i | 8.7 | 9.7 | 2.3 | 31.0 | .
CCC1(c2ccccc2)NC(=O)N(CC(=O)N2CCN(S(=O)(=O)c3ccccc3)CC2)C1=O (centres undefined) | 103.0 | ? | 4.0 | -0.1 | 2.5 | 17.9 | .
O=C1CC/C=C\C[C@@H](CC(=O)N(CCO)Cc2ccccc2)C(=O)N[C@H](Cc2c[nH]c3ccccc23)CO1 | 101.0 | i | 0.1 | 1.9 | -6.0 | -7.9 | .
COC(=O)c1sc(N(C)C)c(C#N)c1-c1ccccc1 | 94.0 | i | -5.1 | -4.4 | 44.1* | 5.8 | 40.0 | ATG4B conf=64.2*
Cc1c(NC(=O)c2cnc(Cl)c(Cl)c2)c(=O)n(-c2ccccc2)n1C | 98.0 | i | -5.7 | -3.6 | 7.9 | 2.5 | .
Cc1cc(C=C2C(=O)c3ccccc3C2=O)c(C)n1-c1ccccc1 | 102.0 | i | -7.2 | -3.6 | 44.5* | 18.7 | -5.9 | ATG4B conf=67.1*
COc1ccccc1-n1cnc2c(c1=O)c1nc3ccccc3nc1n2-c1ccc(C)c(C)c1 | 103.0 | i | -12.5 | 7.4 | 43.5* | 7.3 | 3.8
SMILES | ABCB6 inh 2 | Myeloid diff 2 | CendR NRP1 mod | Granule exo inh | ATG4B inh | Arrestin-AP2 inh | PLA2 counter | others
N#C/C(=C/c1ccc(-c2cccc([N+](=O)[O-])c2)o1)C(=O)Nc1nc(-c2cccs2)cs1 | 106.0 | i | -7.1 | -1.5 | -1.9 | 4.3 | .
COc1ccc(N2CCN(C(=O)COC(=O)c3cccc(S(=O)(=O)Nc4cccc(C)c4)c3)CC2)cc1 | 98.0 | i | -13.2 | 5.1 | -5.6 | 20.1 | .
Fc1ccc(CSc2nc3ccccc3[nH]2)c2ccccc12 | 97.0 | i | 20.1 | -0.4 | 66.5* | -0.3 | 74.3*
O=C(O)c1cc(-c2ccco2)nn1-c1ccc(Cl)cc1 | 94.0 | i | -66.5 | -2.6 | 43.4* | 6.3 | 16.5
O=C(CCCn1c(=S)[nH]c2cc3c(cc2c1=O)OCO3)N1CCN(c2ccc(F)cc2)CC1 | 102.0 | i | 10.1 | -1.8 | 55.8* | -23.0 | 47.8 | ATG4B conf=59.5*
c1ccc(Cn2ncc3c(N4CCCCC4)ncnc32)cc1 | 98.0 | i | 7.8 | 1.0 | -9.7 | -1.3 | .
Cc1c(Cl)c([N+](=O)[O-])nn1CCCC(=O)N(Cc1ccccc1)Cc1ccccc1 | 99.0 | i | -8.6 | -1.2 | 52.5* | 8.7 | 60.4*
COc1ccc2cc(CN(Cc3cccs3)Cc3nnnn3Cc3ccccc3)c(=O)[nH]c2c1 | 95.0 | i | 1.0 | -1.3 | 51.1* | 1.3 | 53.7*
C[C@@]12CCC=C[C@H]1[C@H](c1ccc3ccccc3c1Br)N(Cc1ccccc1)C2=O | 94.0 | i | 12.8 | 1.7 | 50.1* | 14.8 | 76.3*
Cc1cccc2cc(CN(Cc3cccs3)Cc3nnnn3Cc3ccccc3)c(=O)[nH]c12 | 104.0 | i | 5.9 | 3.1 | 48.6* | -1.7 | 61.8*
COc1ccc(-c2ccc(CN3C(C)C(=O)N(Cc4cn(CCC5OCCCO5)nn4)CCS3(=O)=O)cc2)cc1 (centres undefined) | 98.0 | i | 7.1 | -1.1 | . | . | .
N#Cc1c(NC(=S)NC(=O)C2CCCC2)sc2c1CCCCC2 | 96.0 | i | -15.0 | 10.6 | 73.9* | 1.1 | -10.8
CCc1ccc(Nc2ccc(C(N)=O)cc2[N+](=O)[O-])cc1 | 104.0 | i | -5.0 | 17.8 | 71.5* | -2.7 | 80.7*
Cc1ccc(Nc2ccc(C(N)=O)cc2[N+](=O)[O-])cc1C | 103.0 | i | 11.7 | -2.2 | 65.1* | 3.4 | 64.8*
CC(C)(C)S(=O)(=O)/C(C#N)=C/c1sccc1C1OCCO1 | 100.0 | i | 4.8 | -6.6 | -2.5 | 1.1 | .
Cc1[nH]c2ccccc2c1/C=N/Nc1ccccc1[N+](=O)[O-] | 95.0 | i | 7.2 | -2.9 | -1.0 | 30.0 | .
